In brackets after ≈: the same amount, converted by molar mass.
How the values were obtained:
Format in all cases: functional
Escherichia coli = assay: Antibacterial activity against Escherichia coli ATCC 25922 by micro-broth dilution method
How it was run: (§1)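 MIC taken as the lowest concentration giving 90% inhibition of bacterial growth. Determined by microbroth dilution following National Committee (NCCLS) guidance, with each value determined in triplicate.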

Enterococcus faecium = assay: Antibacterial activity against vancomycin-resistant Enterococcus faecium ATCC 700221 by microbroth dilution method
How it was run: (§2)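 Microbroth dilution run per National Committee guidelines; MIC taken as the concentration giving 90% inhibition of bacterial growth. Tested within a broader panel of susceptible and resistant Gram-positive strains. Reported values come from triplicate determinations.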

Staphylococcus aureus [1] = assay: Antibacterial activity against Staphylococcus aureus ATCC 33592 by micro-broth dilution method; how it was run: as §1
Staphylococcus aureus [2] = assay: Antibacterial activity against methicillin-resistant Staphylococcus aureus ATCC 700699 by micro-broth dilution method; how it was run: as §2
Bacillus subtilis = assay: Antibacterial activity against Bacillus subtilis ATCC 6633 by micro-broth dilution method; how it was run: as §1
Streptococcus pneumoniae = assay: Antibacterial activity against penicillin-resistant Streptococcus pneumoniae ATCC 700904 by micro-broth dilution method; how it was run: as §2
Staphylococcus aureus [3] = assay: Antibacterial activity against linezolid-resistant Staphylococcus aureus NRS 119 by microbroth dilution method; how it was run: as §2
Pseudomonas aeruginosa = assay: Antibacterial activity against Pseudomonas aeruginosa ATCC 27853 by micro-broth dilution method; how it was run: as §1
[4] = tested on: Staphylococcus epidermidis; assay: Antibacterial activity against Staphylococcus epidermidis ATCC 12228 by micro-broth dilution method; how it was run: as §1
Staphylococcus aureus [5] = assay: Antibacterial activity against Staphylococcus aureus ATCC 33591 by micro-broth dilution method; how it was run: as §1
Enterococcus faecalis [6] = assay: Antibacterial activity against vancomycin-resistant Enterococcus faecalis ATCC 700802 by micro-broth dilution method; how it was run: as §2
Staphylococcus aureus [7] = assay: Antibacterial activity against Staphylococcus aureus ATCC 29213 by micro-broth dilution method; how it was run: as §1
Staphylococcus aureus [8] = assay: Antibacterial activity against Staphylococcus aureus ATCC 25923 by micro-broth dilution method; how it was run: as §1
Enterococcus faecalis [9] = assay: Antibacterial activity against Enterococcus faecalis ATCC 29212 by micro-broth dilution method; how it was run: as §1
Enterococcus faecalis [10] = assay: Antibacterial activity against Enterococcus faecalis ATCC 14506 by microbroth dilution method; how it was run: as §1
Klebsiella pneumoniae = assay: Antibacterial activity against Klebsiella pneumoniae ATCC 10031 by micro-broth dilution method; how it was run: as §1

| SMILES | MIC (Escherichia coli) [µg/mL] | MIC (Enterococcus faecium) [µg/mL] | MIC (Staphylococcus aureus [1]) [µg/mL] | MIC (Staphylococcus aureus [2]) [µg/mL] | MIC (Bacillus subtilis) [µg/mL] | MIC (Streptococcus pneumoniae) [µg/mL] | MIC (Staphylococcus aureus [3]) [µg/mL] | MIC (Pseudomonas aeruginosa) [µg/mL] | MIC [4] [µg/mL] | MIC (Staphylococcus aureus [5]) [µg/mL] | MIC (Enterococcus faecalis [6]) [µg/mL] | MIC (Staphylococcus aureus [7]) [µg/mL] | MIC (Staphylococcus aureus [8]) [µg/mL] | MIC (Enterococcus faecalis [9]) [µg/mL] | MIC (Enterococcus faecalis [10]) [µg/mL] | MIC (Klebsiella pneumoniae) [µg/mL] |
| --- | --- | --- | --- | --- | --- | --- | --- | --- | --- | --- | --- | --- | --- | --- | --- | --- |
| COc1c(N2CCc3sc(C(=O)O)cc3C2)c(F)cc2c(=O)c(C(=O)O)cn(C3CC3)c12 | 8 (≈ 17.4 µM) | > 16 | 0.5 (≈ 1.09 µM) | > 16 | 0.5 (≈ 1.09 µM) | 1 (≈ 2.18 µM) | > 16 | > 16 | 1 (≈ 2.18 µM) | 2 (≈ 4.36 µM) | 16 (≈ 34.9 µM) | 2 (≈ 4.36 µM) | 2 (≈ 4.36 µM) | 8 (≈ 17.4 µM) | > 16 | 2 (≈ 4.36 µM) |
| COc1c(N2CCc3sccc3C2)c(F)c([N+](=O)[O-])c2c(=O)c(C(=O)O)cn(C3CC3)c12 | 16 (≈ 34.8 µM) |  |  |  | 0.25 (≈ 0.544 µM) |  |  | > 16 | 2 (≈ 4.35 µM) | 8 (≈ 17.4 µM) |  |  |  |  |  |  |
| COc1c(N2CCc3sc(C=O)cc3C2)c(F)cc2c(=O)c(C(=O)O)cn(C3CC3)c12 | 0.25 (≈ 0.565 µM) | > 16 | ≤ 0.25 | 0.5 (≈ 1.13 µM) | ≤ 0.12 | ≤ 0.12 | ≤ 0.12 | 8 (≈ 18.1 µM) | ≤ 0.12 | ≤ 0.12 | 0.25 (≈ 0.565 µM) | ≤ 0.125 | ≤ 0.125 | ≤ 0.12 | 2 (≈ 4.52 µM) | ≤ 0.12 |
| O=C(O)c1cn(C2CC2)c2c(F)c(N3CCc4sccc4C3)c(F)c(F)c2c1=O | 0.5 (≈ 1.19 µM) | > 16 | 2 (≈ 4.76 µM) | > 16 | 0.25 (≈ 0.595 µM) | 2 (≈ 4.76 µM) | > 16 | > 16 | 2 (≈ 4.76 µM) | 4 (≈ 9.51 µM) | 16 (≈ 38.1 µM) | 4 (≈ 9.51 µM) | 2 (≈ 4.76 µM) | > 16 | > 16 | 8 (≈ 19 µM) |
| COc1c(N2CCc3sc(CO)cc3C2)c(F)cc2c(=O)c(C(=O)O)cn(C3CC3)c12 | 0.25 (≈ 0.562 µM) |  |  | 2 (≈ 4.5 µM) | ≤ 0.12 | ≤ 0.12 | 0.5 (≈ 1.12 µM) | 16 (≈ 36 µM) | > 16 | 2 (≈ 4.5 µM) | 0.25 (≈ 0.562 µM) | 2 (≈ 4.5 µM) | 2 (≈ 4.5 µM) | 0.5 (≈ 1.12 µM) |  | ≤ 0.12 |
| Nc1c(F)c(N2CCc3sc(Br)cc3C2)c(F)c2c1c(=O)c(C(=O)O)cn2C1CC1 | > 16 |  |  |  | > 16 |  |  | > 16 | > 16 |  |  |  |  | > 16 |  | > 16 |
| COc1c(N2CCNC(C)C2)c(F)cc2c(=O)c(C(=O)O)cn(C3CC3)c12 (stereo unspecified) [GATIFLOXACIN] | ≤ 0.12 | > 16 | 4 (≈ 10.7 µM) | 8 (≈ 21.3 µM) | ≤ 0.12 | ≤ 0.125 | 4 (≈ 10.7 µM) | 1 (≈ 2.66 µM) | 0.25 (≈ 0.666 µM) | 0.5 (≈ 1.33 µM) | 0.5 (≈ 1.33 µM) | 0.25 (≈ 0.666 µM) | ≤ 0.125 | 0.5 (≈ 1.33 µM) | 0.5 (≈ 1.33 µM) | ≤ 0.12 |
| COc1c(N2CCc3sc(Br)cc3C2)c(F)cc2c(=O)c(C(=O)O)cn(C3CC3)c12 | 2 (≈ 4.05 µM) | > 16 | 2 (≈ 4.05 µM) | > 16 | ≤ 0.12 | 8 (≈ 16.2 µM) | > 16 | > 16 | ≤ 0.12 | 1 (≈ 2.03 µM) | > 16 | 4 (≈ 8.11 µM) | 2 (≈ 4.05 µM) | 0.5 (≈ 1.01 µM) | > 16 | 4 (≈ 8.11 µM) |
| COc1c(N2CCc3sc([N+](=O)[O-])cc3C2)c(F)cc2c(=O)c(C(=O)O)cn(C3CC3)c12 | 0.5 (≈ 1.09 µM) | > 16 | 8 (≈ 17.4 µM) | 16 (≈ 34.8 µM) | ≤ 0.12 | 0.5 (≈ 1.09 µM) | > 16 | 1 (≈ 2.18 µM) | 4 (≈ 8.71 µM) | ≤ 0.12 | 16 (≈ 34.8 µM) | 4 (≈ 8.71 µM) | 4 (≈ 8.71 µM) | ≤ 0.12 | > 16 | 0.25 (≈ 0.544 µM) |
| O=C(O)c1cn(C2CC2)c2cc(N3CCNCC3)c(F)cc2c1=O [CIPROFLOXACIN] | ≤ 0.12 | > 16 | 0.5 (≈ 1.51 µM) | > 16 | ≤ 0.12 | 0.25 (≈ 0.754 µM) | > 16 |  | ≤ 0.12 | 1 (≈ 3.02 µM) | 1 (≈ 3.02 µM) | 1 (≈ 3.02 µM) | 0.25 (≈ 0.754 µM) | 2 (≈ 6.04 µM) | 1 (≈ 3.02 µM) | ≤ 0.12 |
| C[C@@H]1CN(c2c(F)c(N)c3c(=O)c(C(=O)O)cn(C4CC4)c3c2F)C[C@H](C)N1 [SPARFLOXACIN] |  | 16 (≈ 40.8 µM) | ≤ 0.25 | 8 (≈ 20.4 µM) | ≤ 0.12 | ≤ 0.125 | 16 (≈ 40.8 µM) | 0.25 (≈ 0.637 µM) | 0.25 (≈ 0.637 µM) | 16 (≈ 40.8 µM) | 1 (≈ 2.55 µM) | ≤ 0.125 | ≤ 0.125 |  | > 16 | ≤ 0.12 |
| COc1c(N2CCc3sccc3C2)c(F)cc2c(=O)c(C(=O)O)cn(C3CC3)c12 | ≤ 0.12 | 16 (≈ 38.6 µM) | 0.25 (≈ 0.603 µM) | 2 (≈ 4.83 µM) | ≤ 0.12 | ≤ 0.125 | > 16 | > 16 | > 16 | ≤ 0.12 | ≤ 0.125 | ≤ 0.125 | ≤ 0.125 | 2 (≈ 4.83 µM) | 0.25 (≈ 0.603 µM) | 0.25 (≈ 0.603 µM) |
| COc1c(N2CCc3sc(COC(C)=O)cc3C2)c(F)cc2c(=O)c(C(=O)O)cn(C3CC3)c12 | 0.5 (≈ 1.03 µM) |  | 2 (≈ 4.11 µM) | 4 (≈ 8.22 µM) | ≤ 0.12 | ≤ 0.12 | 2 (≈ 4.11 µM) | > 16 | ≤ 0.12 | 0.25 (≈ 0.514 µM) | 1 (≈ 2.06 µM) | 4 (≈ 8.22 µM) | 1 (≈ 2.06 µM) | 0.5 (≈ 1.03 µM) |  | 2 (≈ 4.11 µM) |
| O=C(O)c1cn(C2CC2)c2cc(N3CCc4sc(Br)cc4C3)c(F)cc2c1=O | 1 (≈ 2.16 µM) |  | 4 (≈ 8.63 µM) | > 16 | ≤ 0.12 | 2 (≈ 4.32 µM) | > 16 | > 16 | 0.5 (≈ 1.08 µM) | 4 (≈ 8.63 µM) | > 16 | 4 (≈ 8.63 µM) | 0.5 (≈ 1.08 µM) |  | > 16 | 2 (≈ 4.32 µM) |
| CC(=O)Nc1c(F)c(N2CCc3sccc3C2)c(F)c2c1c(=O)c(C(=O)O)cn2C1CC1 | > 16 |  |  |  | 1 (≈ 2.18 µM) |  |  | > 16 | > 16 | > 16 |  |  |  | > 16 |  | > 16 |
| O=C(O)c1cn(C2CC2)c2cc(N3CCc4sccc4C3)c(F)cc2c1=O | 0.25 (≈ 0.65 µM) | > 16 | 1 (≈ 2.6 µM) | > 16 | ≤ 0.12 | 0.25 (≈ 0.65 µM) | > 16 | > 16 | 8 (≈ 20.8 µM) | 4 (≈ 10.4 µM) | 4 (≈ 10.4 µM) | 4 (≈ 10.4 µM) | 1 (≈ 2.6 µM) |  | 16 (≈ 41.6 µM) | ≤ 0.12 |
| Nc1c(F)c(N2CCc3sccc3C2)c(F)c2c1c(=O)c(C(=O)O)cn2C1CC1 | 0.25 (≈ 0.599 µM) | > 16 | 4 (≈ 9.58 µM) | > 16 | ≤ 0.12 | 2 (≈ 4.79 µM) | > 16 | > 16 | 16 (≈ 38.3 µM) | 4 (≈ 9.58 µM) | 16 (≈ 38.3 µM) | 8 (≈ 19.2 µM) | 4 (≈ 9.58 µM) | > 16 | > 16 | 4 (≈ 9.58 µM) |
